From ChEMBL document CHEMBL5107950, “Structure-based design of haloperidol analogues as inhibitors of acetyltransferase Eis from Mycobacterium tuberculosis to overcome kanamycin resistance” (RSC Med Chem, 2021)
≈ marks a conversion by molar mass, not a printed value.

Experiments:
[1] = target: T1, N-acetyltransferase Eis (Mycobacterium tuberculosis (strain ATCC 25618 / H37Rv), UniProt P9WFK7); experiment: Inhibition of Mycobacterium tuberculosis Eis assessed as Eis-mediated kanamycin acetylation preincubated for 10 mins followed by substrate addition and measured for 2 to 5 mins using acetyl-CoA as substrate in presence of kanamycin by UV-Vis spectroscopy analysis
T1 sequence (P9WFK7 whole entry): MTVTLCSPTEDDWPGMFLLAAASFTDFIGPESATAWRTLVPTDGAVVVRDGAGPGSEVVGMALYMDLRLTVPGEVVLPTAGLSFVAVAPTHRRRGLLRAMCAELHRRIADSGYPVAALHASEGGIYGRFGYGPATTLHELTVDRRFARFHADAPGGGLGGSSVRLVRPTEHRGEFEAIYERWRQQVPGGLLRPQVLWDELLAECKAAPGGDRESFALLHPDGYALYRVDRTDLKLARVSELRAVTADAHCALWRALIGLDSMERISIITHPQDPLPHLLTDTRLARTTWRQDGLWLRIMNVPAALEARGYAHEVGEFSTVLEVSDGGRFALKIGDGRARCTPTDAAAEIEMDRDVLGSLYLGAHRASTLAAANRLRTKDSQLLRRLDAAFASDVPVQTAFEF
Method in brief: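 Recombinant Eis (1 µM) mixed with KAN (400 µM) in 50 mM Tris-HCl pH 8.0 and preincubated 10 min with 5-fold serially diluted inhibitor (10% DMSO in buffer). Reaction started with AcCoA and DTNB (2 mM each, as added). Absorbance read every 30 s for 20 min. Initial rates (first 2-5 min) fitted to Hill plot for IC50. At least triplicate.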

[2] = system: Mycolicibacterium smegmatis; experiment: Antibacterial activity against Mycobacterium smegmatis mc2 155 assessed as inhibition of bacterial growth incubated upto 3 weeks hrs by resazurin dye based double-dilution method; type: functional; details: mc2 155, 504 h
Method in brief: (§1)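 Double-dilution broth MIC. Media: M. smegmatis, Mueller-Hinton; M. abscessus, 7H9 + 0.05% Tween80 + 0.4% glycerol; mc²6230, 7H9 + 0.05% tyloxapol, 0.5% glycerol, 10% OADC, 0.2% casamino acids, 24 µg/mL pantothenate; other mycobacteria, 7H9 + 0.05% Tween80, 0.4% glycerol, 10% ADC. Inoculum from agar set to 0.5 McFarland, then diluted 1:100.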

[3] = system: Mycobacteroides abscessus; experiment: Antibacterial activity against Mycobacterium abscessus ATCC 19977 assessed as inhibition of bacterial growth incubated upto 3 weeks hrs by resazurin dye based double-dilution method; type: functional; details: ATCC 19977, 504 h; method in brief: as §1
[4] = system: Mycobacterium intracellulare; experiment: Antibacterial activity against Mycobacterium intracellulare ATCC 13950 assessed as inhibition of bacterial growth incubated upto 3 weeks hrs by resazurin dye based double-dilution method; type: functional; details: ATCC 13950, 504 h; method in brief: as §1
[5] = system: Mycobacterium avium; experiment: Antibacterial activity against Mycobacterium avium ATCC 25921 assessed as inhibition of bacterial growth incubated upto 3 weeks hrs by resazurin dye based double-dilution method; type: functional; details: ATCC 25921, 504 h; method in brief: as §1
[6] = system: Mycobacterium tuberculosis; experiment: Antibacterial activity against Mycobacterium tuberculosis H37Ra ATCC NRS22 assessed as inhibition of bacterial growth incubated upto 3 weeks hrs by resazurin dye based double-dilution method; type: functional; details: H37Ra ATCC NRS22, 504 h; method in brief: as §1
[7] = system: Mycobacterium tuberculosis; experiment: Potentiation of kanamycin-induced antibacterial activity against Mycobacterium tuberculosis H37Rv assessed as kanamycin MIC incubated for 1 day followed by kanamycin addition for 6 days and by Alamar blue assay; type: functional; details: 168 h, time 7 day
Method in brief: (§2)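 Mtb in 7H9 + 10% ADC, 0.05% Tween 80, 0.4% glycerol at 37 °C. Inoculum adjusted to OD600 0.2, diluted 1:25. Cells preincubated 24 h at 37 °C with compound (100 µL of 200 µM solution). KAN then added: H37Rv at 2.5 and 1.25 µg/mL; K204 at 10, 5, 2.5, 1.25 µg/mL. Incubated 6 days, AlamarBlue added, colour read at 24 and 48 h. MIC = lowest KAN with no colour change. At least twice in duplicate.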

[8] = system: Mycobacterium tuberculosis; experiment: Potentiation of kanamycin-induced antibacterial activity against Mycobacterium tuberculosis K204 assessed as kanamycin MIC incubated for 1 day followed by kanamycin addition for 6 days and by Alamar blue assay; type: functional; details: K204, 168 h, time 7 day; method in brief: as §2
[9] = system: Mycolicibacterium smegmatis; experiment: Synergistic antibacterial activity against Mycobacterium smegmatis mc2 155 assessed as fold reduction in MIC value at 8 ug/ml in presence of spectinomycin by checkerboard assay; type: functional; details: dose 8 µg/ml
[10] = system: Mycolicibacterium smegmatis; experiment: Synergistic antibacterial activity against Mycobacterium smegmatis mc2 155 assessed as fold reduction in MIC value at 8 ug/ml in presence of clarithromycin by checkerboard assay; type: functional; details: dose 8 µg/ml
[11] = Metabolic stability in human liver microsomes at 2 to 4 uM incubated for 30 mins by LC-MS/MS analysis; type: ADME, Microsome; details: dose 2-4 µM, read-out: Stability
[12] = Metabolic stability in mouse liver microsomes at 2 to 4 uM incubated for 30 mins by LC-MS/MS analysis; type: ADME, Microsome; details: dose 2-4 µM, read-out: Stability

SMILES | IC50 [1] [µM] | MIC [2] [µM] | MIC [3] [µM] | MIC [4] [µM] | MIC [5] [µM] | MIC [6] [µM] | MIC [7] [µg/mL] | MIC [8] [µg/mL] | fold change (FC) [9] | fold change (FC) [10] | remaining at 0.5 h [11] [%] | remaining at 0.5 h [12] [%]
Fc1ccc(OCCCN2CCC(c3ccccc3)CC2)cc1 | 14 | > 62.5 | 62.5 (≈ 19.6 µg/mL) | 62.5 (≈ 19.6 µg/mL) | > 62.5 | 31.3 (≈ 9.81 µg/mL) |  |  |  |  |  | 
NNC(=O)c1ccncc1 [ISONIAZID] |  | 3.9 (≈ 0.535 µg/mL) | > 62.5 | 3.9 (≈ 0.535 µg/mL) | 62.5 (≈ 8.57 µg/mL) | ≤ 1 |  |  |  |  |  | 
CC1CC(C)CN(CCCOc2ccc(F)cc2)C1 (centres undefined) | 42 | 62.5 (≈ 16.6 µg/mL) | > 62.5 | > 62.5 | > 62.5 | 62.5 (≈ 16.6 µg/mL) |  |  |  |  |  | 
O=C(CCCN1CCC(O)(c2ccc(Br)cc2)CC1)c1ccc(Br)cc1 | > 200 | 31.3 (≈ 15.1 µg/mL) | > 62.5 | > 62.5 | > 62.5 | 7.8 (≈ 3.75 µg/mL) | ≤ 1.25 | > 10 |  |  |  | 
CC(C)(C)c1ccc(C(=O)CCCN2CCC(O)(c3ccc(F)cc3)CC2)cc1 | 200 | 62.5 (≈ 24.8 µg/mL) | > 62.5 | 31.3 (≈ 12.4 µg/mL) | 31.3 (≈ 12.4 µg/mL) | 15.6 (≈ 6.2 µg/mL) |  |  | 16 | 4 | 50 | 48
O=C(CCCN1CCC(O)(c2ccc(F)cc2)CC1)c1ccc(Br)cc1 | 6.6 | > 62.5 | > 62.5 | 62.5 (≈ 26.3 µg/mL) | 62.5 (≈ 26.3 µg/mL) | 31.3 (≈ 13.2 µg/mL) | ≤ 1.25 | 10 |  |  |  | 
CC(=O)CCCN1CCC(O)(c2ccc(Cl)cc2)CC1 | 40 | > 62.5 | > 62.5 | > 62.5 | > 62.5 | > 62.5 |  |  |  |  |  | 
O=C(CCCN1CCC(O)(c2ccc(F)cc2)CC1)c1ccccc1 | 3.1 | > 62.5 | > 62.5 | > 62.5 | > 62.5 | > 62.5 | ≤ 1.25 | 10 |  |  |  | 
O=C(CCCN1CCC(O)(c2ccccc2)CC1)c1ccc(F)cc1 | 0.85 | > 62.5 | > 62.5 | > 62.5 | > 62.5 | > 62.5 |  |  |  |  |  | 
O=C(CCCN1CCCCC1)c1ccc(F)cc1 [PRIMAPERONE] | 0.62 | > 62.5 | > 62.5 | > 62.5 | > 62.5 | > 62.5 |  |  |  |  |  | 
O=C(CCCN1CC=C(c2ccc(Cl)cc2)CC1)c1ccc(F)cc1 | 0.56 | > 62.5 | > 62.5 | 15.6 (≈ 5.58 µg/mL) | 31.3 (≈ 11.2 µg/mL) | 7.8 (≈ 2.79 µg/mL) |  |  |  |  | 30 | 90
O=C(CN1CCC(O)(c2ccc(Cl)cc2)CC1)c1ccc(F)cc1 | 100 | > 62.5 | > 62.5 | > 62.5 | > 62.5 | > 62.5 |  |  |  |  |  | 
Cc1ccc(S(=O)(=O)N2CCC(O)(c3ccc(Cl)cc3)CC2)cc1 | > 200 | > 62.5 | > 62.5 | > 62.5 | > 62.5 | > 62.5 |  |  |  |  |  | 
